Bioassay records as filed in PubChem BioAssay.
A selection: hits, their analogues and other compounds. The true share with any hit is near 3.4%.
p97 ATPase inh: human p97 ATPase inhibition; P55072; recombinant p97 ATPase, Kinase-Glo ATP luminescence, 3 h; inhibition, % at 8 µM; hit rate 0.42% among 220,000; AID 1481; in the data active means inhibition above about 15%
ROMK mod: modulators of human ROMK potassium channel; P48048; Tet-inducible ROMK, thallium flux fluorescence; actives lie on both sides; B-score at 10 µM; hit rate 2% among 130,000;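 active means signal ratio slope over the read window, or its plate-corrected B-score, at least 3 SD from the plate mean, either direction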;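 further: B-score of the F/F0 ratio slope over 7 to 12 s after thallium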
PKD1 inh: PKD1 (human) kinase inhibition; Q15139; PKD1 kinase fluorescence polarization assay; inhibition, % (no concentration beside the values); hit rate 0.056% among 200,000; AID 797; in the data active means inhibition above about 50%
DTT redox prof: compounds producing H2O2 with reducing agent – biochemical, NIH compound library profiling, artefact control for MLSCN library redox annotation, primary screen | DTT-dependent redox cycling H2O2, phenol red/HRP absorbance; 100% = 100 µM peroxide control, 0% = buffer | activation, % at 10 µM | hit rate 0.03% among 200,000 | AID 878;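 active means activation of at least 50% relative to the plate's high and low controls in the primary single-dose screen; inactive means activation below 50%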;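 further: compound incubated with DTT at 0.8 mM final as the reducing agent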
MDM2 E3 inh: blocks human Mdm2 ubiquitin ligase activity; Q00987; hit rate 0.11% among 210,000; signal enhancement, % at 5 µM; cell-based MDM2 ubiquitination luciferase reporter, 2 h; 0 = plate control, 100 = twice control, blank-subtracted; AID 1230;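 active means signal enhancement of 30% or more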;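 further: luminescence tracks abundance of the self-degrading MDM2-luciferase fusion protein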
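Test system: mammalian cells stably expressing self-ubiquitinating, self-degrading MDM2 E3–luciferase fusion; Amount: 2000 cells in each well; Medium: DMEM; Schedule: 4 h settle plus 2 h compound, 37 °C; Technique: SteadyLite luciferase luminescence after 15 min room-temperature reagent incubation; Benchmarks: plate control and blank wells.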
KCC2 mod: modulates chloride dependent transport by human KCC2 | Q9H2X9 | AID 1456 | hit rate 2.2% among 190,000 | KCC2 cells, thallium flux FluoZin-2 fluorescence | B-score of Tl+ flux slope (higher = more flux/activation; lower = inhibition) at 10 µM;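 active means thallium flux slope and its plate-corrected score both differing from the plate sample mean at a set confidence after two filtering rounds, in either direction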;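 further: slope of fluorescence scaled to starting intensity during 10 to 20 s after thallium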
Target sequence (Q9H2X9 whole entry, looked up): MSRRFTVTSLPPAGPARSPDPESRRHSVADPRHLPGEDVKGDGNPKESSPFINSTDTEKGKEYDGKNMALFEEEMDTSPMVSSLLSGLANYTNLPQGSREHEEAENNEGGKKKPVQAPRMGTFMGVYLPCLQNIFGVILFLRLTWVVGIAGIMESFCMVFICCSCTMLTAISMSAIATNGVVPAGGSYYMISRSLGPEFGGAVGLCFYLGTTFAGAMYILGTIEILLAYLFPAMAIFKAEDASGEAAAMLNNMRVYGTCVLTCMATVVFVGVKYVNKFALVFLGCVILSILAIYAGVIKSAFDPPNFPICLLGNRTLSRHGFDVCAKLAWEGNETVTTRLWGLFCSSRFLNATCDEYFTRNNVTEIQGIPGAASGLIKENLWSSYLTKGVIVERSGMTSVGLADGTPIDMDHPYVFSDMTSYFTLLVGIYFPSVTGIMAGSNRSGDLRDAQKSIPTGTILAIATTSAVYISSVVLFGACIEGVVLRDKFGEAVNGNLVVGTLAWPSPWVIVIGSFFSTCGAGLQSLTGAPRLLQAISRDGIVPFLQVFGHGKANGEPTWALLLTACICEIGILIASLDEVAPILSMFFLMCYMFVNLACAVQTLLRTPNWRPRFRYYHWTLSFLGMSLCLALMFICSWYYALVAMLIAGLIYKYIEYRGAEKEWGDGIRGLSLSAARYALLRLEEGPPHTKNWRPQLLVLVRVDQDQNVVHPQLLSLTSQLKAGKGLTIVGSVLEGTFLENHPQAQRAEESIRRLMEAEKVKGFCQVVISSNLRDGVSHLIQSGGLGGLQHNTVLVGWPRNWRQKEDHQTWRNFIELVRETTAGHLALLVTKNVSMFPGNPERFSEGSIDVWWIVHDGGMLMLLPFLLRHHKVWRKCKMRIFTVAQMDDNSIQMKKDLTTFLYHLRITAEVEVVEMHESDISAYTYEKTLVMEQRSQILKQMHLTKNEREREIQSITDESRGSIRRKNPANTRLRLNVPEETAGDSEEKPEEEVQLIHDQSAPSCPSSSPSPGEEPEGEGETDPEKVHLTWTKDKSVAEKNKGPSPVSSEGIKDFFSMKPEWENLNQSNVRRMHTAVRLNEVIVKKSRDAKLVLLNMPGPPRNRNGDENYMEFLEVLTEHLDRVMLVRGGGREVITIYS
KCC2 sec1: KCC2 (human) modulation, secondary assay. shares compounds with KCC2 mod. HEK293-KCC2, thallium flux, FluoZin2 fluorescence; stronger effect = higher value. normalised thallium flux (F/F0 slope) at 10 µM. hit rate 15% among 3,700. AID 1713;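 active means thallium flux slope above the same plate's solvent-only control mean plus 3 SD; inconclusive means the two replicate wells disagree; inactive means no significant difference from solvent-only control wells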
KCC2 bumet counter: thallium flux despite bumetanide block in KCC2 cells, secondary assay 3 | hit rate 49% among 3,700 | normalized thallium flux at 10 µM | HEK293-KCC2 + bumetanide/ouabain, thallium flux FluoZin2; stronger effect = higher value | shares compounds with KCC2 mod;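 active means thallium entry rate above the same plate's blocked-transporter control wells by more than 3 SD; inconclusive means the two repeat wells disagree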;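 further: raw slope of fluorescence over initial fluorescence between 10 and 20 s after thallium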
KCC2 sec2: confirmation of human KCC2 transport modulators. hit rate 23% among 3,700. HEK293-KCC2, thallium flux FluoZin2 fluorescence; actives lie on both sides; F/F0 rise rate, 10–20 s post-thallium. AID 1715. normalized thallium flux at 10 µM. shares compounds with KCC2 mod;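 active means thallium flux slope more than 3 SD above or below the plate's solvent-only control mean, mostly below; inconclusive means the two repeat wells disagreed; inactive means no significant shift from solvent-only controls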
HEK293 Tl flux: parental HEK flux effect, counter-screen. shares compounds with KCC2 mod. HEK293 parental cells, thallium flux FluoZin2, ouabain; baseline-ratio fluorescence slope, 10–20 s after thallium. thallium flux rate (normalised fluorescence) at 10 µM. hit rate 46% among 3,700. AID 1716;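 active means thallium flux rate significantly above the same plate's solvent-only control wells, beyond their mean plus 3 SD; inconclusive means the two replicate wells gave conflicting results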
KCC2 ouabain: modulates human KCC2 on retest with ouabain. shares compounds with KCC2 mod. HEK293-KCC2, thallium flux FluoZin2 fluorescence; bidirectional: low = inhibitor, high = activator. raw Tl+ flux slope (below DMSO = inhibition, above = activation) at 10 µM. hit rate 48% among 3,700;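 active means thallium flux slope beyond 3 SD from same-plate DMSO control mean in most replicates, usually higher, sometimes lower; inconclusive means repeat tests gave conflicting results; inactive means no significant difference from controls in most replicates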;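 further: slope of initial-normalized fluorescence between seconds 10 and 20 after thallium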
HEK293 Tl flux2: parental HEK flux effect, counter-screen 2; shares compounds with KCC2 mod; HEK293 parental, thallium flux FluoZin-2 fluorescence slope; thallium flux slope at 10 µM; hit rate 33% among 3,700; AID 1718;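 active means thallium flux slope above the same plate's solvent-control mean plus 3 SD in both duplicate wells; inconclusive means duplicate wells that disagreed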;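 further: run without ouabain in cells lacking the KCC2 cotransporter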
Large screens that a line does not name were inactive (follow-up assays come after a bar, where shown).

Cc1ccccc1OCc1n[nH]c(=S)n1Cc1ccccc1	KCC2 mod 6.1 | KCC2 sec1 inactive | KCC2 bumet counter 0.029 | KCC2 sec2 0.041 | HEK293 Tl flux 0.024 | KCC2 ouabain 0.03 | HEK293 Tl flux2 0.031
COc1cc(/C=N/NC(=S)Nc2cccc(S(=O)(=O)N(C)C)c2)ccc1O	KCC2 mod -3.4 | KCC2 sec1 inactive | KCC2 bumet counter inactive | KCC2 sec2 inactive | HEK293 Tl flux inactive | KCC2 ouabain 0.016 | HEK293 Tl flux2 inactive
Cc1ccc(C(=O)Nc2cc(=O)n(C)c(=O)n2C)cc1C	none (no result: ROMK mod)
CCCn1c(N2CCC(Cc3ccccc3)CC2)nc2c1c(=O)[nH]c(=O)n2C	none (no result: KCC2 mod) | KCC2 sec1 inactive | KCC2 bumet counter inactive | KCC2 sec2 inconclusive | HEK293 Tl flux inconclusive | KCC2 ouabain 0.016 | HEK293 Tl flux2 inactive
O=C1/C(=C/c2ccncc2)SC(=S)N1Cc1ccccc1	none (no result: ROMK mod, PKD1 inh, DTT redox prof)
C[C@H]1CC[C@H]2C(=O)N3[C@H](c4cccc(N5CCCC5=O)c4)[C@@H](C)CC[C@H]3C(=O)N2[C@@H]1c1cccc(N2CCCC2=O)c1	KCC2 mod 4.9 (no result: MDM2 E3 inh) | KCC2 sec1 inactive | KCC2 bumet counter inactive | KCC2 sec2 inconclusive | HEK293 Tl flux inactive | KCC2 ouabain inactive | HEK293 Tl flux2 inactive
O=C(Cn1cc(S(=O)(=O)N2CCN(c3ccccc3F)CC2)c2ccccc2c1=O)NCCCN1CCCCCC1	none
CCOc1ccc(NC2c3ccccc3C(=O)N2Cc2ccco2)cc1 (stereo not given)	KCC2 mod -4.2 (no result: ROMK mod) | KCC2 sec1 inactive | KCC2 bumet counter inactive | KCC2 sec2 inactive | HEK293 Tl flux 0.0051 | KCC2 ouabain 0.016 | HEK293 Tl flux2 inactive
S=c1[nH]nc(-c2ccc3ccccc3n2)n1Cc1ccccc1	KCC2 mod 9.2 | KCC2 sec1 0.015 | KCC2 bumet counter 0.027 | KCC2 sec2 inactive | HEK293 Tl flux 0.029 | KCC2 ouabain 0.031 | HEK293 Tl flux2 0.016
O=C(N/N=C1\CCCc2ccccc21)c1cccc(Br)c1	KCC2 mod 5.9 | KCC2 sec1 inconclusive | KCC2 bumet counter 0.022 | KCC2 sec2 inactive | HEK293 Tl flux 0.011 | KCC2 ouabain inconclusive | HEK293 Tl flux2 inconclusive
Cc1oc(-c2cc(F)ccc2F)nc1CN1CCN(c2cnccn2)CC1	KCC2 mod -5 | KCC2 sec1 inactive | KCC2 bumet counter inactive | KCC2 sec2 inactive | HEK293 Tl flux inactive | KCC2 ouabain inactive | HEK293 Tl flux2 inconclusive
Cc1cc(NC(=O)CSc2nnc(-c3ccncc3)n2-c2ccc(F)cc2)no1	none
O=C(NC(=S)NCCC1=CCCCC1)c1ccccc1Br	KCC2 mod 45.7 | KCC2 sec1 inconclusive | KCC2 bumet counter 0.0412 | KCC2 sec2 0.0481 | HEK293 Tl flux 0.0387 | KCC2 ouabain 0.0427 | HEK293 Tl flux2 0.0249
N#Cc1sc(C(N)=O)c(-c2ccccc2)c1-c1ccccc1	KCC2 mod 5.1 (no result: ROMK mod, PKD1 inh, DTT redox prof) | KCC2 sec1 inactive | KCC2 bumet counter inactive | KCC2 sec2 inactive | HEK293 Tl flux inactive | KCC2 ouabain inactive | HEK293 Tl flux2 inactive
CCOc1ccc(NCC2CCOC(C)(C)C2)cc1 (stereo not given)	none
O=C(NC(=S)Nc1cccc([N+](=O)[O-])c1)c1ccco1	KCC2 mod 28 | KCC2 sec1 0.022 | KCC2 bumet counter 0.079 | KCC2 sec2 inconclusive | HEK293 Tl flux inconclusive | KCC2 ouabain 0.062 | HEK293 Tl flux2 0.025
c1ccc2[nH]c(SN3CCOCC3)nc2c1	none (no result: ROMK mod, KCC2 mod)
Cc1cc(Oc2ccccc2)nc(SCC(N)=O)n1	none (no result: ROMK mod, KCC2 mod)
COc1c(OC(C)=O)ccc(/C=C/c2ccc3cccc(OCc4ccccc4)c3n2)c1[N+](=O)[O-]	none
Cc1ccccc1Nc1nnc(SCc2cc(=O)n3ccsc3n2)s1	KCC2 mod -4.9 (no result: ROMK mod) | KCC2 sec1 inactive | KCC2 bumet counter inactive | KCC2 sec2 inactive | HEK293 Tl flux inactive | KCC2 ouabain inconclusive | HEK293 Tl flux2 inactive
CC1=NN(C(N)=S)C(=O)C1N=Nc1cccc2ccccc12 (stereo not given)	KCC2 mod 5.42 | KCC2 sec1 inactive | KCC2 bumet counter 0.0464 | KCC2 sec2 inactive | HEK293 Tl flux 0.0114 | KCC2 ouabain inconclusive | HEK293 Tl flux2 inconclusive
O=[N+]([O-])c1cccc(/C=N/NC2=NCCCCC2)c1	none
COc1cccc(=O)c2c(C)n(-c3cc(C)cc(C)c3)c(C)c12	none (no result: ROMK mod)
CC(C)NC(=S)N/N=C1\CCCCc2ccccc21	none
COC(=O)NCC(c1cccnc1)N1CCOCC1 (stereo not given)	none (no result: ROMK mod)
Cc1ccc(C2=CSC3=NNC4(CCCCC4)NN23)cc1	KCC2 mod -4.4 | KCC2 sec1 inactive | KCC2 bumet counter 0.0058 | KCC2 sec2 0.024 | HEK293 Tl flux inactive | KCC2 ouabain inconclusive | HEK293 Tl flux2 inactive
O=c1oc2ccccc2c(Nc2ccc3ccccc3c2)c1[N+](=O)[O-]	KCC2 mod -3.8 (no result: ROMK mod) | KCC2 sec1 inactive | KCC2 bumet counter inactive | KCC2 sec2 inactive | HEK293 Tl flux inactive | KCC2 ouabain 0.015 | HEK293 Tl flux2 inactive
O=C(N/N=C1/CCCc2ccccc21)c1cc([N+](=O)[O-])cc([N+](=O)[O-])c1	none
CC(=O)Nc1ccc(NC(=O)C(C)Oc2ccc(Cl)cc2Cl)cc1 (stereo not given)	none (no result: ROMK mod)
CCCOC(=O)C[N+](C)(C)CCOC1CC2CCC1(C)C2(C)C (stereo not given)	none (no result: ROMK mod, PKD1 inh, DTT redox prof)
OC(CNCc1ccc(Cl)cc1)C(F)(F)F (stereo not given)	none
COc1ccc(-c2cc3ccccc3n2CC(O)Cn2nc(C)cc2C)cc1 (stereo not given)	none (no result: ROMK mod)
O=C1COc2ccc(C(=O)COC(=O)CCSc3ccccc3)cc2N1	none (no result: ROMK mod, PKD1 inh, DTT redox prof, MDM2 E3 inh, KCC2 mod)
COc1ccc(OC)c(S(=O)(=O)Nc2ccc(C)c(C)c2)c1	none
Cc1noc(C)c1-c1nc(CS(=O)(=O)c2ccc(Cl)cc2)no1	none (no result: ROMK mod, PKD1 inh, DTT redox prof)
CC(/C=C1\SC(=S)N(NS(=O)(=O)c2ccc(C)cc2)C1=O)=C\c1ccccc1	KCC2 mod 99 (no result: ROMK mod, PKD1 inh, DTT redox prof) | KCC2 sec1 inactive | KCC2 bumet counter 0.1 | KCC2 sec2 0.072 | HEK293 Tl flux 0.083 | KCC2 ouabain 0.08 | HEK293 Tl flux2 0.071
Cn1cc([N+](=O)[O-])c(C(=O)Nc2ccn(C34CC5CC(CC(C5)C3)C4)n2)n1	none
